Measurements: ChEMBL document CHEMBL4765342, “Substituted benzothiophene and benzofuran derivatives as a novel class of bone morphogenetic Protein-2 upregulators: Synthesis, anti-osteoporosis efficacies in ovariectomized rats and a zebrafish model, and ADME properties” (Eur J Med Chem, 2020)

Assays:
[1] = Renal toxicity in BALB/c mouse assessed as effect on serum urea level at 50 to 100 mg/kg, ig administered for 14 days; format: organism-based; conditions: in vivo, po, 336 h, dose 50-100 mg/kg, time 14 day
How it was run: (§1)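 BALB/c mice, 10 per group, gavaged daily for 14 days at 50 or 100 mg/kg; blank control group included. Hair, behaviour and neurological signs (fremitus, convulsion, spasm, gait disturbance) were observed. At day 14, mice were weighed and given routine blood tests and serum biochemistry (ALT, AST, urea, creatinine; n = 10). Liver and kidney were examined on paraffin-embedded histology sections.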

[2] = Cmax in Sprague-Dawley rat at 10 mg/kg, po by LC-MS/MS analysis; format: ADME, organism-based; set-up: route oral, dose 10 mg/kg; conditions: in vivo
How it was run: (§2)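 SD rats dosed iv or intragastrically. Plasma (50 µL) was mixed with diclofenac internal standard (50 ng/mL, 300 µL), vortexed, centrifuged at 4 °C, and the supernatant analysed by LC/MS/MS against spiked standard and QC curves. Noncompartmental parameters calculated; mean ± SD, n = 3 (bioavailability excepted).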

[3] = MRT in Sprague-Dawley rat at 2 mg/kg, iv by LC-MS/MS analysis; format: ADME, organism-based; conditions: in vivo; how it was run: as §2
[4] = Toxicity in BALB/c mouse assessed as hepatocyte nucleus mitosis at 50 to 100 mg/kg, ig administered for 14 days; format: organism-based; conditions: in vivo, po, 336 h, dose 50-100 mg/kg, time 14 day; how it was run: as §1
[5] = Hepatotoxicity in BALB/c mouse assessed as effect on serum AST level at 50 to 100 mg/kg, ig administered for 14 days; format: toxicity, organism-based; conditions: in vivo, po, 336 h, dose 50-100 mg/kg, time 14 day; how it was run: as §1
[6] = Toxicity in BALB/c mouse assessed as effect on behavioral change at 50 to 100 mg/kg, ig administered for 14 days; format: organism-based; conditions: in vivo, po, 336 h, dose 50-100 mg/kg, time 14 day; how it was run: as §1
[7] = Hepatotoxicity in BALB/c mouse assessed as effect on serum ALT level at 50 to 100 mg/kg, ig administered for 14 days; format: toxicity, organism-based; conditions: in vivo, po, 336 h, dose 50-100 mg/kg, time 14 day; how it was run: as §1
[8] = AUC (0 to t) in Sprague-Dawley rat at 10 mg/kg, po by LC-MS/MS analysis; format: ADME, organism-based; set-up: dose 10 mg/kg; conditions: in vivo
[9] = Half life in Sprague-Dawley rat at 10 mg/kg, po by LC-MS/MS analysis; format: ADME, organism-based; conditions: in vivo; how it was run: as §2
[10] = Apparent permeability across apical to basolateral side in human Caco-2 cells at 10 uM incubated for 2 hrs LC-MS/MS analysis; format: ADME, cell-based; conditions: Caco-2
How it was run: (§3)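 Caco-2 monolayers, apical to basolateral direction. Plates preincubated 30 min at 37 °C, then exposed to 10 µM compound for 2 h at 37 °C without shaking. Donor and receiver samples were quenched, centrifuged and measured by LC/MS/MS, in duplicate. Papp calculated from receiver concentration, area and time. Monolayer integrity checked by TEER and by Lucifer yellow leakage (30 min, 37 °C, ex 485/em 530 nm).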

[11] = Initial concentration in Sprague-Dawley rat at 2 mg/kg, iv by LC-MS/MS analysis; format: ADME, organism-based; conditions: in vivo; how it was run: as §2
[12] = Tmax in Sprague-Dawley rat at 10 mg/kg, po by LC-MS/MS analysis; format: ADME, organism-based; conditions: in vivo; how it was run: as §2
[13] = biological target: Cytochrome P450 2D6 (Homo sapiens, UniProt P10635); experiment: Inhibition of CYP2D6 in human liver microsomes using dextromethorphan as substrate incubated for 5 mins followed by NADPH addition and measured after 20 mins by LC-MS/MS analysis
[14] = biological target: T1, Cytochrome P450 1A2 (Homo sapiens, UniProt P05177); experiment: Inhibition of CYP1A2 in human liver microsomes using phenacetin as substrate incubated for 5 mins followed by NADPH addition and measured after 20 mins by LC-MS/MS analysis; format: ADME
T1 sequence (P05177 whole entry): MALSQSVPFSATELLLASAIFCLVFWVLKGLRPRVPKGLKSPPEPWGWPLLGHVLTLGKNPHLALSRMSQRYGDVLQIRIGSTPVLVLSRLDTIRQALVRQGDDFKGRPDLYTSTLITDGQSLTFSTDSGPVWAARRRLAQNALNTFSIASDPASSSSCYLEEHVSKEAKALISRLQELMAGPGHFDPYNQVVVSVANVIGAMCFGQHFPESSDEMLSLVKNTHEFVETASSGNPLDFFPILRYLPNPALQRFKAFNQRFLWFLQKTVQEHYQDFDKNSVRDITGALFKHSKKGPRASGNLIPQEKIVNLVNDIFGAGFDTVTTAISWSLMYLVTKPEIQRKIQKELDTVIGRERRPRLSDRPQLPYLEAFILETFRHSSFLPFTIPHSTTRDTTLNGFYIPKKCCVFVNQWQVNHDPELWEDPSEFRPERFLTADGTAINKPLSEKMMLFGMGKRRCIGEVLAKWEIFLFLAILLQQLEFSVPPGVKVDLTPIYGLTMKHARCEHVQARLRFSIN
How it was run: (§4)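 Human liver microsomes at 0.2 mg/mL mixed with probe substrates, preincubated 5 min at 37 °C. Reaction started with NADPH and run 20 min at 37 °C in a shaking bath. Quenched, held at -20 °C for 1 h, centrifuged, and the supernatant analysed by LC/MS/MS. Assay validated with specific inhibitors for each isoform.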

[15] = Toxicity in BALB/c mouse assessed as effect on liver megakaryocyte at 50 to 100 mg/kg, ig administered for 14 days; format: organism-based; conditions: in vivo, po, 336 h, dose 50-100 mg/kg, time 14 day; how it was run: as §1
[16] = Permeability across apical to basolateral side in human Caco-2 cells assessed as […] yellow leakage at 10 uM incubated for 2 hrs LC-MS/MS analysis; format: ADME, cell-based; conditions: caco-2, 2 h; how it was run: as §3
[17] = AUC (0 to infinity) in Sprague-Dawley rat at 2 mg/kg, iv by LC-MS/MS analysis; format: ADME, organism-based; set-up: route intravenous, time infinity, dose 2 mg/kg; conditions: in vivo
How it was run: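 The acid metabolite of the parent ester was dosed directly to Sprague-Dawley rats, iv or intragastrically (n=3). Plasma (50 µL) was spiked with 5 µL DMSO, extracted with 300 µL acetonitrile containing 50 ng/mL diclofenac internal standard, then vortexed and centrifuged at 4 °C. Supernatant was quantified by LC/MS/MS against plasma calibration standards and QCs. AUC came from noncompartmental analysis.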

[18] = Toxicity in BALB/c mouse assessed as gait disturbance at 50 to 100 mg/kg, ig administered for 14 days; format: organism-based; conditions: in vivo, po, 336 h, dose 50-100 mg/kg, time 14 day; how it was run: as §1
[19] = biological target: Cytochrome P450 2C19 (Homo sapiens, UniProt P33261); experiment: Inhibition of CYP2C19 in human liver microsomes using omeprazole as substrate incubated for 5 mins followed by NADPH addition and measured after 20 mins by LC-MS/MS analysis; format: ADME; how it was run: as §4
[20] = Toxicity in BALB/c mouse assessed as effect on body weight at 50 to 100 mg/kg, ig administered for 14 days; format: organism-based; conditions: in vivo, po, 336 h, dose 50-100 mg/kg, time 14 day; how it was run: as §1
[21] = Toxicity in BALB/c mouse assessed as inflammatory infiltration in liver at 50 to 100 mg/kg, ig administered for 14 days; format: organism-based; conditions: in vivo, po, 336 h, dose 50-100 mg/kg, time 14 day; how it was run: as §1
[22] = Toxicity in Kunming mouse assessed as organism death administered orally for 3 days and observed for 17 days starting from drug administration; conditions: in vivo, po, 408 h, time 17 day
[23] = Toxicity in BALB/c mouse assessed as hepatocyte necrotic foci at 50 to 100 mg/kg, ig administered for 14 days; format: organism-based; conditions: in vivo, po, 336 h, dose 50-100 mg/kg, time 14 day; how it was run: as §1
[24] = biological target: Cytochrome P450 2C9 (Homo sapiens, UniProt P11712); experiment: Inhibition of CYP2C9 in human liver microsomes using diclofenac as substrate incubated for 5 mins followed by NADPH addition and measured after 20 mins by LC-MS/MS analysis; format: ADME
[25] = Toxicity in BALB/c mouse assessed as convulsion at 50 to 100 mg/kg, ig administered for 14 days; format: organism-based; conditions: in vivo, po, 336 h, dose 50-100 mg/kg, time 14 day; how it was run: as §1

Sequence of Cytochrome P450 2C9 (P11712 whole entry): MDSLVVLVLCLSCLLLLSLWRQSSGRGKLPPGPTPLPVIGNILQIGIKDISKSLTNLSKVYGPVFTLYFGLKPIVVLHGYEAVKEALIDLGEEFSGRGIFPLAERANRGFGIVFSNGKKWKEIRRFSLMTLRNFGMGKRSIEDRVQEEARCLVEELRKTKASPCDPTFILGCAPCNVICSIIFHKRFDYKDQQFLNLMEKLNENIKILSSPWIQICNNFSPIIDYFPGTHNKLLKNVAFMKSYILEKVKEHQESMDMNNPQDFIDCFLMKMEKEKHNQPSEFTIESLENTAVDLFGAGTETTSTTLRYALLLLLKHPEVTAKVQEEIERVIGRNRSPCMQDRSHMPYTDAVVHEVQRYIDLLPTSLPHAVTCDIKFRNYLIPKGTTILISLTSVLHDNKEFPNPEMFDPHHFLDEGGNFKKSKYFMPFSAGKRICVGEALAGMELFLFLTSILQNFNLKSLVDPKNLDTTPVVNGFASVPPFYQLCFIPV
Sequence of Cytochrome P450 2D6 (P10635 whole entry): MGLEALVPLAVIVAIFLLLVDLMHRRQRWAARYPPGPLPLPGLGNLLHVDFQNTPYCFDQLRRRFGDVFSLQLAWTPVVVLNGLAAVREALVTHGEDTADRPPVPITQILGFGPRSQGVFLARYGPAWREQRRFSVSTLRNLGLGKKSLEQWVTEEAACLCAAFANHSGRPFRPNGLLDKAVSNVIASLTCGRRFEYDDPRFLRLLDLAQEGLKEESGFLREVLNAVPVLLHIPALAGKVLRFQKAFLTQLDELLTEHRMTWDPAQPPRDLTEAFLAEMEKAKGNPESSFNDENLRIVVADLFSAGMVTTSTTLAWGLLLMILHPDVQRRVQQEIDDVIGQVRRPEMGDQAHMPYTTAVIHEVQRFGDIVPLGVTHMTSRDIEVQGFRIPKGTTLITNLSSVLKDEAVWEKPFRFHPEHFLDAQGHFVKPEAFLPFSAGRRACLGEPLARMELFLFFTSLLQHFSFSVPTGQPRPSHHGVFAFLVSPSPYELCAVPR
Sequence of Cytochrome P450 2C19 (P33261 whole entry): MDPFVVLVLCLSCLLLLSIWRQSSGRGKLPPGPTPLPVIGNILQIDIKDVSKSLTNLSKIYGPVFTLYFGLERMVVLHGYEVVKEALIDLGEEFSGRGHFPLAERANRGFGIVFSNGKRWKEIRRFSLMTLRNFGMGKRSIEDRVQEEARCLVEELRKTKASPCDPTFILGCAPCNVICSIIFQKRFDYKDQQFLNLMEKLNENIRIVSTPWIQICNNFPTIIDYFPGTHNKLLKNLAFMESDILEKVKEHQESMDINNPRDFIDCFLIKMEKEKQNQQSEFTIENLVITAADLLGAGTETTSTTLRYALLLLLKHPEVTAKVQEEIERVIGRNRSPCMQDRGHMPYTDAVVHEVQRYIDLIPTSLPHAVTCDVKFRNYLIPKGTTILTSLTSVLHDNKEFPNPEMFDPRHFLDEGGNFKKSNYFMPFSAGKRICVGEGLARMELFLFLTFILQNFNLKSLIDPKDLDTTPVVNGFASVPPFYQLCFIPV

## COc1ccc2cc(C(=O)NCCN(C)C)oc2c1.CS(=O)(=O)O
[1]
  Activity: Non-Toxic
[2]
  Cmax: 0.0542 µg/mL
[3]
  MRT: 2.85 h
[4]
  Activity: Toxic
[5]
  Activity: Non-Toxic
[6]
  Activity: Non-Toxic
[7]
  Activity: Non-Toxic
[8]
  AUC(0-t): 0.278 µg·h/mL
[9]
  half-life: 4.53 h
[10]
  Papp A→B at 2 h, 10 µM: 93.4 nm/s
[11]
  C0: 0.0172 µg/mL
[12]
  Tmax: 0.5 h
[13]
  IC50: 7.84 µM
[14]
  IC50: > 10 µM
[15]
  Activity: Toxic
[16]
  Activity: 0.158%
[17]
  AUC(0-inf): 0.069 µg·h/mL
[18]
  Activity: Non-Toxic
[19]
  IC50: > 10 µM
[20]
  Activity: Non-Toxic
[21]
  Activity: Toxic
[22]
  LD50: > 500 mg/kg/day
[23]
  Activity: Toxic
[24]
  IC50: > 10 µM
[25]
  Activity: Non-Toxic
